Measured values: publication PMC11520922 (International Journal of Nanomedicine, 2024)
“Also recorded” adds a separate entry of the source.

Key:
[1] = cited from earlier work
[2] = system: Peripheral Blood Mononuclear Cells (PBMCs); assay: Ex vivo peripheral blood mononuclear cells; type: cell-based, male Sprague–Dawley rats; conditions: rat PBMCs
How it was run: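 PBMCs came from the peripheral blood of male Sprague–Dawley rats. They were isolated by Ficoll–Paque density-gradient centrifugation, collected from the interphase and washed three times in RPMI 1640. Cells were plated at 1×10^6/well in RPMI 1640 with 10% FBS (37 °C, 5% CO2) and incubated overnight with free test compound or albumin-nanoparticle formulation. Viability was then read by the CCK-8 A450 procedure used for HuT-78.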

[3] = cited from earlier work; remark: listed apart in the source
[4] = In vivo pharmacokinetic study; parameters: species or system Sprague–Dawley rats
How it was run: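 Male Sprague–Dawley rats (~300 g) were anaesthetised with Zoletil i.m. at […]. They received test compound in 10% ethanol or as albumin nanoparticles s.c. at 0.33 mg g−1. Blood (400 μL) was drawn from the subclavian vein at 0.08–6 h into heparin tubes. Plasma was spiked with carbamazepine internal standard, deproteinised with methanol, dried and reconstituted in methanol. Analysis was by RP-18 HPLC at 265 nm, and parameters were computed by first-order kinetic modelling.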

[5] = clinical; cited from earlier work
[6] = male, Sprague-Dawley, rat, plasma, sc, 0.333 mg

O=C(/C=C/c1cccc(S(=O)(=O)Nc2ccccc2)c1)NO [Belinostat]
log P [1]: 1.83
pKa [1]: 7.87
viability of PBMCs ([2]; concentration 10 μM): decreases
viability (survival) of PBMC ([2]; high dose 100 μM): did not survive; also recorded: no survival
protein binding affinity [3]: 92.9–95.8%
CL ([4]; SD rats, subcutaneous, 0.333 mg g^−1, n = 3): 5.32 ± 1.53 mL/h
AUC(0-t) [4, 6]: 62000 ± 28700 ng·h/mL
Cmax [4, 6]: 8650 ± 780 ng/mL
Tmax [4, 6]: 0.43 ± 0.13 h
half-life [4, 6]: 4.66 ± 1.66 h
thrombocytopenia adverse events, Grade 3 to 4 [5]: ~ 7%
thrombocytopenia adverse events, all grades [5]: ~ 16%
